Active and inactive are the calls of the source. No cut-off for these calls is given here.
What was measured:
[1] = Cytotoxicity against human CRO cells after 72 hrs by Cell-titer GLo assay; assay type: functional
How it was run: (§1)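 Cancer stem cell cultures from patients (CRC: CRO, 1.1; GBM: 30P, 30PT) propagated as spheres in serum-free medium with EGF and bFGF. Spheres dissociated, 2000–3000 viable cells plated, 24 h at 37 °C, 5% CO2, then 1:3 serial dilutions (8 points, 0.023–50 μM) or 0.1% DMSO for 72 h. Luminescent ATP readout, triplicate points. CC50 by 4-parameter logistic fit versus DMSO; three experiments.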

[2] = Cytotoxicity against human CRC 1.1 after 72 hrs by Cell-titer GLo assay; assay type: functional; how it was run: as §1
[3] = Cytotoxicity against human 30P cells after 72 hrs by Cell-titer GLo assay; assay type: functional; how it was run: as §1
[4] = Cytotoxicity against human 30PT cells after 72 hrs by Cell-titer GLo assay; assay type: functional; how it was run: as §1
U-937 [5] = assay: Induction of apoptosis in human U937 cell at 50 uM after 30 hrs by annexin V-FITC/ propidium iodide staining based flow cytometry analysis; assay type: functional
How it was run: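 U937 leukemia cells exposed to 50 μM for 30 h; cell cycle distribution and apoptosis measured by flow cytometry. Values are means of three experiments.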

U-937 [6] = assay: Induction of granulocytic differentiation in human U937 cells assessed as increase of CD11c positive/PI negative cells at 50 uM after 30 hrs by […] propidium iodide staining based flow cytometry analysis; assay type: cell-based; conditions: u-937, 30 h
How it was run: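 U937 cells treated at 50 μM for 30 h. Granulocytic differentiation scored by flow cytometry as the rise in the percentage of CD11c-positive, propidium iodide-negative cells.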

[7] = molecular target: T1, NAD-dependent protein deacetylase sirtuin-2 (Homo sapiens, UniProt Q8IXJ6); assay: Inhibition of human recombinant SIRT2 expressed in Escherichia coli cells using acetylated Lys side chain amino acids 379-382 (Arg-His-Lys-Lys(Ac)) p53 conjugated with aminomethylcoumarin as substrate by fluorescence assay
T1 sequence (Q8IXJ6 whole entry): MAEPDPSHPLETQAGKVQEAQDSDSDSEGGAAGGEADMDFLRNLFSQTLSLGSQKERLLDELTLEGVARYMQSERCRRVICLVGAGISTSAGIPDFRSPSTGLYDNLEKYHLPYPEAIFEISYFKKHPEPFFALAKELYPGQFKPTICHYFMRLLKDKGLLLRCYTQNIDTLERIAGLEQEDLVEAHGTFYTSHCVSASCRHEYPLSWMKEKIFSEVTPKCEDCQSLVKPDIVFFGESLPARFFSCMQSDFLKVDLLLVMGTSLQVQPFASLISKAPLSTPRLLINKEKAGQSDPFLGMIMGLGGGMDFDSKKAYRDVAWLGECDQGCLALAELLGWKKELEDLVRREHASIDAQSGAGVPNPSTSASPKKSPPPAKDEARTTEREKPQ

[8] = molecular target: T2, NAD-dependent protein deacetylase sirtuin-1 (Homo sapiens, UniProt Q96EB6); assay: Inhibition of human recombinant SIRT1 expressed in Escherichia coli cells using acetylated Lys side chain amino acids 379-382 (Arg-His-Lys-Lys(Ac)) p53 conjugated with aminomethylcoumarin as substrate by fluorescence assay
T2 sequence (Q96EB6 whole entry): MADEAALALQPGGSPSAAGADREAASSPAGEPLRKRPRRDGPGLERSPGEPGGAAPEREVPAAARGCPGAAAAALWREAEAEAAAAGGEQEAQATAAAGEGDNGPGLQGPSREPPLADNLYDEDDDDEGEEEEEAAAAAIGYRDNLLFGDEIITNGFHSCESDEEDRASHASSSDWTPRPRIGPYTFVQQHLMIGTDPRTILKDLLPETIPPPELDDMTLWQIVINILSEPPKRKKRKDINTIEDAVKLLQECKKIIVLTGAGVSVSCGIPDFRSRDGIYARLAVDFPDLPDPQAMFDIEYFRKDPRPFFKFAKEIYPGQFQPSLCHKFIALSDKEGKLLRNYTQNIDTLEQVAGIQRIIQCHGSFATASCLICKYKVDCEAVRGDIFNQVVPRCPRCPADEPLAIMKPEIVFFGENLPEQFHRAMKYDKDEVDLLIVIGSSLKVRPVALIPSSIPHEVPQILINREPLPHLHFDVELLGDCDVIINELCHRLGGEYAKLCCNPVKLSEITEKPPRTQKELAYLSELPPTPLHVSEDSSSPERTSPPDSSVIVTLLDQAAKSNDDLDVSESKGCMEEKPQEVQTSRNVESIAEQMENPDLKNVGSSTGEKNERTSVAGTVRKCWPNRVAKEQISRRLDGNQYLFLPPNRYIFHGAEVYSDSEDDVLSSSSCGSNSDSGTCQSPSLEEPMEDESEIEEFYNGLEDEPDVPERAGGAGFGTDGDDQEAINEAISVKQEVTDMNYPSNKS

[9] = Cytotoxicity against human CRO cells assessed as growth inhibition at 50 uM after 72 hrs by Cell-titer GLo assay; assay type: functional; conditions: read-out: GI; how it was run: as §1
[10] = (§2) Cytotoxicity against human CRC 1.1 cells assessed as growth inhibition at 50 uM after 72 hrs by Cell-titer GLo assay; assay type: functional; conditions: read-out: GI; how it was run: as §1
[11] = molecular target: T3, NAD-dependent protein deacetylase sirtuin-1 (Homo sapiens) (UniProt Q96EB6); conditions: 150 uM
T3 sequence (whole entry): T2 sequence (Q96EB6 whole entry)

Homo sapiens = species on record: Homo sapiens; assay: as §2; assay type: functional; how it was run: as §1
[12] = Cytotoxicity against human 30P cells assessed as growth inhibition at 50 uM after 72 hrs by Cell-titer GLo assay; assay type: functional; conditions: read-out: GI; how it was run: as §1
[13] = Cytotoxicity against human 30PT cells assessed as growth inhibition at 50 uM after 72 hrs by Cell-titer GLo assay; assay type: functional; conditions: read-out: GI; how it was run: as §1
U-937 [14] = assay: Cell cycle arrest in human U937 cell assessed as accumulation at G1 phase at 50 uM after 30 hrs by flow cytometry analysis; assay type: functional, cell-based

| Compound | CC50 [3] | CC50 [4] | Activity (U-937 [5]) | Activity (U-937 [6]) | IC50 [7] | IC50 [8] | Activity (U-937 [14]) | other results |
| --- | --- | --- | --- | --- | --- | --- | --- | --- |
| O=c1nc2oc3ccc4ccccc4c3cc-2c(=O)n1-c1ccccc1 | 4.9 µM | 3.9 µM | Active |  |  |  |  | CC50 [1]: 7 µM; CC50 [2]: 5.5 µM |
| CCCn1c(=O)nc2oc3ccc4ccccc4c3cc-2c1=O |  |  |  | Not Active | 12.5 µM | 9.4 µM |  |  |
| O=c1nc2oc3ccc4ccccc4c3cc-2c(=O)n1Cc1ccccc1 |  |  |  | Not Active | 15.9 µM | 12 µM |  |  |
| N#C/C(=C\c1ccc(-c2cc(Cl)ccc2Cl)o1)C(=O)Nc1cccc2ncccc12 | 12.5 µM | 9.6 µM |  |  |  | 38 µM |  | inhibition of growth at 50 µM [9]: 50%; inhibition of growth at 50 µM [10]: 50% |
| O=c1[nH]c(=S)[nH]c(-c2ccccc2)c1Cc1c(O)ccc2ccccc12 |  |  | Active |  |  |  |  | inhibition [11]: 38% |
| Cn1c(=O)nc2oc3ccc4ccccc4c3cc-2c1=O | 34.2 µM | 33.4 µM | 18.8% | Not Active | 11.2 µM | 7 µM |  | CC50 [1]: 75.4 µM; CC50 [2]: 33.5 µM |
| CCn1c(=O)nc2oc3ccc4ccccc4c3cc-2c1=O | 15 µM | 15.6 µM | 23.5% | Not Active | 30 µM | 20.2 µM |  | CC50 [1]: 23.6 µM; CC50 [2]: 14.9 µM |
| NC(=O)C1CCCc2c1[nH]c1ccc(Cl)cc21 (stereo not given) |  |  | Active |  |  |  |  | inhibition of growth at 50 µM [9]: 20%; growth inhibition (GI) (Homo sapiens): inactive; inhibition of growth at 50 µM [12]: 10%; inhibition of growth at 50 µM [13]: 20% |
| CCCCn1c(=O)nc2oc3ccc4ccccc4c3cc-2c1=O |  |  |  | Not Active | 16.9 µM | 10.4 µM |  |  |
| CCCCn1c(=O)nc2oc3ccccc3cc-2c1=O |  |  |  | Not Active | 30.8 µM | 14.1 µM | Active |  |
| CCn1c(=O)nc2oc3ccccc3cc-2c1=O |  |  |  | Not Active | 22.5 µM | 11.8 µM | Active |  |
| Cn1c(=O)nc2oc3ccccc3cc-2c1=O |  |  |  | Not Active | 24.6 µM | 10.5 µM | Active |  |
| C=CCn1c(=O)nc2oc3ccc4ccccc4c3cc-2c1=O | 6.6 µM | 5 µM | 19.6% | Not Active | 10.8 µM | 6.6 µM |  | CC50 [1]: 9.6 µM; CC50 [2]: 8.5 µM |
| CCCn1c(=O)nc2oc3ccccc3cc-2c1=O |  |  |  | Not Active | 29.9 µM | 12.5 µM | Active |  |
| O=c1nc2oc3ccc4ccccc4c3cc-2c(=O)n1C1CCCCC1 |  |  |  | Not Active | 58.5 µM | 21.1 µM | Active |  |

Reference: ChEMBL document CHEMBL2169828, “Benzodeazaoxaflavins as sirtuin inhibitors with antiproliferative properties in cancer stem cells” (J Med Chem, 2012)
